Measurements collected from several papers.
Target: Dual specificity protein kinase CLK1 (CLK1, Homo sapiens, UniProt P49759)

For `Cn1cc(-c2cc(F)cc(N3CCn4c(cc5c4CCCC5)C3=O)c2CO)cc(Nc2ccc(N3CCN(C4COC4)CC3)cn2)c1=O`, the inhibition was 11% (enzyme activity, inhibitor; 0.1 µM).
With `Nc1ncc(-c2nc(N3CCOCC3)nc(N3CCOCC3)n2)c(C(F)F)n1` the remaining binding was 58% (binding, competition with immobilised ligand; 10 µM).
With `O=c1[nH]c2ccccc2n1C1CCN(Cc2ccc(-c3[nH]c4cc5ncnc5cc4nc3-c3ccccc3)cc2)CC1` the remaining signal was 109% (cell-free assay; 0.5 µM).
`Cn1cncc1[C@@](O)(COc1ccc(C#N)cc1-c1ccc(OC(F)(F)F)cc1)c1ccc(C#N)cc1` gave a remaining binding of 100% (cell-free assay, competition with immobilised ligand; 1 µM).
For `C#Cc1n[nH]c2c(-c3cn([C@@H](C)c4ccccn4)c(=O)[nH]c3=O)cc(F)cc12`, the inhibition was 4.1% (enzyme activity, inhibitor; 0.1 µM).
With `COc1cc(Nc2ncc(F)c(Nc3ccc4c(n3)NC(=O)C(C)(C)O4)n2)cc(OC)c1OC` the inhibition was 92% (binding, competition with immobilised ligand; 10 µM).
The remaining binding of `Cc1nn(C)cc1-c1nc2c(N3CCN(Cc4ccc(Cl)cc4)CC3)c(Cl)cnc2[nH]1` is reported as 63% (binding, competition with immobilised ligand; 1 µM).
With `CC(C)(C)c1cc(C=C(C#N)C#N)cc(Br)c1O` the remaining activity was 112% (enzyme activity, inhibitor; 0.5 µM).
For `COc1ncccc1-c1cnn2ccc(N3CCN(C(=O)OC(C)C)CC3)nc12`, the remaining binding was 81% (binding, competition with immobilised ligand; 1 µM).
